ChEMBL document CHEMBL1123395, “Correlation of the in vitro cytotoxic and in vivo antitumor activities of gold(I) coordination complexes” (J Med Chem, 1986)

Legend:
B16 = test: Concentration that reduces the number of colonies formed by 50% in a clonogenic assay with B16 mouse melanoma cells.; format: functional, cell-based
In short: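 B16 melanoma F10 monolayers were grown in MEM with 10% calf serum. Cells were plated at 5000/plate and attached overnight. They were exposed to compound for 2 h, diluted from a 2 mM ethanol stock into MEM, then washed with PBS. Colonies of more than 50 cells were grown for 5 days at 37 °C and stained with crystal violet, in triplicate. IC50 is the 50% reduction in colonies versus controls.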

P388 [1] = test: Concentration that reduces the number of colonies formed by 50% in a clonogenic assay with P388 leukemia cells.; format: functional, cell-based, Mus musculus
In short: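 P388 cells were kept in suspension culture. Colony-forming assay was run in 0.17% agarose, with colony formation and IC50 (50% reduction in colonies versus controls) measured as in the B16 assay. That assay used a 2 h exposure and 5 days of colony growth.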

Mus musculus = test: Maximally tolerated dose (MTD) in tumor bearing mice on a daily times 5 ip regimen.; format: functional, organism-based
In short: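 B6D2F1 mice inoculated ip with 10^6 P388 leukemia cells, randomized into groups of six after the inoculum was checked sterile in thioglycolate broth. Dosing ip on days 1-5, starting 24 h after inoculation. Vehicle was DMA, ethanol and Cremophor (10% final), diluted with saline for lower doses and prepared just before injection. Mortality monitored daily up to 45 days.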

P388 [2] = test: Antitumor activity expressed as increase in median life span (ILS) measured in mice inoculated (ip) with P388 leukemia cells; format: functional, organism-based; settings: Mus musculus
In short: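 Mice B6D2F1, inoculated ip with 10^6 P388 leukemia cells. After 24 h, with the inoculum confirmed free of bacteria by thioglycolate broth, mice were randomized into groups of six. Dosing was ip on days 1-5. The vehicle held DMA, ethanol and Cremophor at 10% final, with dilutions in saline. Mice were monitored daily for 45 days. ILS is the % increase in MST over untreated controls. The value reported is the maximum ILS from dose-response studies bracketing the maximally tolerated dose.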

P388 [3] = test: Ratio of in vitro cytotoxic potency in P388 / B16 cell lines; format: functional, cell-based; settings: Mus musculus
In short: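 Ratio of IC50 in the P388 colony-forming assay (0.17% agarose) to IC50 in the B16 clonogenic assay. Both assays used a 2 h drug exposure and counted colonies against controls.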

Row | Substance | IC50 (B16) [µM] | IC50 (P388 [1]) [µM] | MTD (Mus musculus) [µM/kg] | ILSmax (P388 [2]) [%] | Ratio (P388 [3])
1 | GOLD SODIUM THIOMALATE [listing 1 of 2 here] | 60 | 100 |  |  | 
2 | GOLD SODIUM THIOMALATE [listing 2 of 2 here] |  |  | 300 | 24 | 1.67
